Test results published in ChEMBL document CHEMBL1148632, “Discovery of a novel family of SARS-CoV protease inhibitors by virtual screening and 3D-QSAR studies” (J Med Chem, 2006).

target: Replicase polyprotein 1a (Severe acute respiratory syndrome-related coronavirus, UniProt P0C6U8); test: Inhibition of SARS coronavirus 3C-like protease; settings: read-out: -Log IC50 (converted)
How it was run: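 Recombinant SARS-CoV 3CLpro (pET32Xa/LIC construct) at 50 nM with 6 µM fluorogenic peptide Dabcyl-KTSAVLQ-SGFRKME-Edans in 20 mM Bis-Tris pH 7.0 at 25 °C. Cleavage read as fluorescence increase (ex 355, em 538 nm). Initial velocities plotted against inhibitor concentration; IC50 fitted with A[I] = A[0]×(1 − [I]/([I]+IC50)).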

With `Cc1nc(SCC(=O)Nc2ccc([N+](=O)[O-])cc2)nc(O)c1C` the IC50 was over 1000 µM.

same assay, conditions: read-out: IC50

Point of comparison: `CSc1sc(-c2nc(C)cs2)c(C)c1-c1ccnc(SCC(=O)Nc2ccccc2Cl)n1`, IC50 12 µM. Against it:
- O=C(CSc1nccc(-c2cc(-c3ccccc3)no2)n1)Nc1ccc(Cl)cc1 — within 1.5-fold, 15 µM
- Cc1nc(SCC(=O)Nc2ccc([N+](=O)[O-])cc2)nc(O)c1C — higher, > 1000 µM
- CCC(Sc1nc(O)c(C#N)c(-c2cccc(OC)c2)n1)C(=O)Nc1ccc(C(C)=O)cc1 (centres undefined) — 5-fold higher, 60 µM
- CC(C)c1ccc(NC(=O)CSc2nccc(-c3csc(COc4ccccc4Cl)n3)n2)cc1 — 17-fold higher, 200 µM
- COc1cccc(-c2nc(SCC(=O)Nc3ccc(C(C)=O)cc3)[nH]c(=O)c2C#N)c1 — 5-fold higher, 60 µM
- Cc1cc(O)nc(SCC(=O)Nc2ccc(Oc3ccc(Cl)cc3)cc2)n1 — 17-fold higher, 200 µM
- Cc1cc(C(F)(F)F)nc(SCC(=O)Nc2ccc(Cl)cc2F)n1 — 42-fold higher, 500 µM
- CCOC(=O)c1cnc(SCC(=O)Nc2ccc([N+](=O)[O-])cc2)nc1N — 21-fold higher, 250 µM
- O=C(CSc1nccc(-c2cc(-c3ccc(Cl)cc3Cl)no2)n1)Nc1ccc(C(F)(F)F)cc1 — within 1.5-fold, 15 µM
- CC(Sc1nc(-c2ccccc2)c(C#N)c(=O)[nH]1)C(=O)Nc1ccc(Cl)cc1 (centres undefined) — 25-fold higher, 300 µM
- CC(C)c1ccc(NC(=O)CSc2nccc(-c3cccs3)n2)cc1 — 3.3-fold higher, 40 µM
- N#Cc1c(-c2ccccc2)nc(SCC(=O)Nc2cccc(C(F)(F)F)c2)[nH]c1=O — 17-fold higher, 200 µM
- Cn1nc(-c2ccc(-c3ccnc(SCC(=O)Nc4ccc(Cl)cc4)n3)s2)cc1C(F)(F)F — within 1.5-fold, 10 µM
- CC(C)(C)c1ccc(NC(=O)CSc2nc(C3CCCCC3)c(C#N)c(=O)[nH]2)cc1 — 29-fold higher, 350 µM
- CCCCc1ccc(NC(=O)CSc2nc(O)c(C#N)c(C3CCCCC3)n2)c(C)c1 — 17-fold higher, 200 µM
- COc1ccc(NC(=O)CSc2nc(O)cc(-c3ccccc3)n2)cc1OC — 3.8-fold higher, 45 µM
- CSc1sc(-c2nc(C)cs2)c(C)c1-c1ccnc(SCC(=O)Nc2ccc(Cl)cc2)n1 — within 1.5-fold, 11 µM
- COc1ccc(-c2ccnc(SCC(=O)Nc3ccc(C(C)C)cc3)n2)cc1 — 33-fold higher, 400 µM
- CCOc1ccc(N2C(=O)CC(Sc3nc(C)cc(C)n3)C2=O)cc1 (centres undefined) — 25-fold higher, 300 µM
- O=C(CSc1nccc(-c2cc(-c3ccccc3Cl)no2)n1)Nc1ccc(Cl)cc1 — within 1.5-fold, 15 µM
- CCCc1cc(O)nc(SCC(=O)Nc2ccc(Cl)cc2)n1 — 2.5-fold higher, 30 µM
- Cc1nc(-c2nc(-c3ccnc(SCC(=O)Nc4ccc(Cl)cc4)n3)cs2)cs1 — within 1.5-fold, 14 µM
- COc1cccc(-c2nc(SCC(=O)Nc3ccc(S(N)(=O)=O)cc3)[nH]c(=O)c2C#N)c1 — 3.3-fold higher, 40 µM
- O=C(CSc1nccc(-c2csc(-c3ccccc3)n2)n1)Nc1cc(Cl)cc(Cl)c1 — 4-fold lower, 3 µM
- COc1cccc(-c2nc(SCC(=O)Nc3ccc([N+](=O)[O-])cc3)[nH]c(=O)c2C#N)c1 — 25-fold higher, 300 µM
- Cc1cc(O)nc(SCC(=O)Nc2cc(Cl)ccc2Oc2ccccc2)n1 — 8.3-fold higher, 100 µM
- COC(OC)c1cc(O)nc(SCC(=O)Nc2ccc(C(F)(F)F)cc2)n1 — 17-fold higher, 200 µM
